Assay results as given in ChEMBL document CHEMBL3526127, “Absorption, elimination, and metabolism of CS-1036, a novel α-amylase inhibitor in rats and monkeys, and the relationship between gastrointestinal distribution and suppression of glucose absorption” (Drug Metab Dispos, 2013).
Values belong to the molecule of their own block, whether it stands above or below them.

Key:
[1] = Cmax in cynomolgus monkey at 10 mg/kg, po administered as single dose by LC-MS/MS method; type: ADME, organism-based, Macaca fascicularis; design: dose 10 mg/kg, route oral; details: in vivo
Method in brief: (§1)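 Fasted male F344 rats (146–185 g) and cynomolgus monkeys (3.48–4.29 kg), n = 4 each, received a single oral dose; monkeys had 2-week washouts. Plasma sampled up to 48 h, stored at […], assayed by LC-MS/MS with a deuterated internal standard. Cmax taken from observed data by noncompartmental analysis; mean ± S.D. (n = 3 or 4).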

[2] = AUClast in cynomolgus monkey at 10 mg/kg, po administered as single dose by LC-MS/MS method; type: ADME, organism-based, Macaca fascicularis; design: time 0 - last, dose 10 mg/kg, route oral; details: plasma
Method in brief: (§2)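 Fasted male F344 rats (146–185 g) or male cynomolgus monkeys (3.48–4.29 kg), n = 4 per dose, given single iv or oral dose of 0.3, 1.0, 3.0 or 10.0 mg/kg; monkeys dosed with 2-week washouts. Blood sampled to 48 h; plasma stored frozen. LC-MS/MS with deuterated internal standard. Noncompartmental analysis: AUClast by trapezoidal rule; AUC0–inf = AUClast + Ctz/terminal rate constant; mean ± S.D.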

[3] = Half life in cynomolgus monkey at 3 mg/kg, po administered as single dose by LC-MS/MS method; type: ADME, organism-based, Macaca fascicularis; design: dose 3 mg/kg, route oral; details: in vivo
Method in brief: (§3)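 Male F344 rats (146–185 g) and male cynomolgus monkeys (3.48–4.29 kg), n = 4 each, fasted overnight, received single iv or oral doses of 0.3, 1.0, 3.0 or 10.0 mg/kg. Monkeys had 2-week washouts between doses. Plasma was sampled to 48 h and assayed by LC-MS/MS with deuterated internal standard. Noncompartmental analysis: tmax observed; t1/2 by regression on ≥3 terminal log points; Vss = dose·AUMC/(AUC0–inf)²; Foral = oral/iv AUC0–inf at the same dose.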

[4] = Oral bioavailability in cynomolgus monkey at 3 mg/kg administered as single dose by LC-MS/MS method; type: ADME, organism-based, Macaca fascicularis; details: in vivo; method in brief: as §3
[5] = AUClast in cynomolgus monkey at 0.3 mg/kg, iv administered as single dose by LC-MS/MS method; type: ADME, organism-based, Macaca fascicularis; design: time 0 - last, dose 0.3 mg/kg, route intravenous; details: plasma; method in brief: as §2
[6] = AUClast in cynomolgus monkey at 3 mg/kg, iv administered as single dose by LC-MS/MS method; type: ADME, organism-based, Macaca fascicularis; design: time 0 - last, dose 3 mg/kg, route intravenous; details: plasma; method in brief: as §2
[7] = Half life in cynomolgus monkey at 0.3 mg/kg, iv administered as single dose by LC-MS/MS method; type: ADME, organism-based, Macaca fascicularis; design: dose 0.3 mg/kg, route intravenous; details: in vivo; method in brief: as §3
[8] = Half life in cynomolgus monkey at 1 mg/kg, po administered as single dose by LC-MS/MS method; type: ADME, organism-based, Macaca fascicularis; design: dose 1 mg/kg, route oral; details: in vivo; method in brief: as §3
[9] = Cmax in cynomolgus monkey at 3 mg/kg, po administered as single dose by LC-MS/MS method; type: ADME, organism-based, Macaca fascicularis; design: dose 3 mg/kg, route oral; details: in vivo; method in brief: as §1
[10] = Cmax in F344 rat at 10 mg/kg, po administered as single dose by LC-MS/MS method; type: ADME, organism-based; design: dose 10 mg/kg, route oral; details: in vivo
[11] = Tmax in cynomolgus monkey at 10 mg/kg, po administered as single dose by LC-MS/MS method; type: ADME, organism-based, Macaca fascicularis; design: dose 10 mg/kg, route oral; details: in vivo; method in brief: as §3
[12] = AUC (0 to infinity) in cynomolgus monkey at 0.3 mg/kg, iv administered as single dose by LC-MS/MS method; type: ADME, organism-based, Macaca fascicularis; design: time infinity, dose 0.3 mg/kg, route intravenous; details: plasma; method in brief: as §2
[13] = AUC (0 to infinity) in cynomolgus monkey at 3 mg/kg, iv administered as single dose by LC-MS/MS method; type: ADME, organism-based, Macaca fascicularis; design: time infinity, dose 3 mg/kg, route intravenous; details: plasma; method in brief: as §2
[14] = Clearance in cynomolgus monkey at 10 mg/kg, iv administered as single dose by LC-MS/MS method; type: ADME, organism-based, Macaca fascicularis; design: dose 10 mg/kg, route intravenous; details: in vivo
Method in brief: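 Fasted male F344 rats (146–185 g) and male cynomolgus monkeys (3.48–4.29 kg), n = 4 each, received a single iv dose; monkeys had 2-week washouts between doses. Blood was sampled up to 48 h and plasma stored at […]. Plasma parent was quantified by LC-MS/MS with a deuterated internal standard. CL = dose/AUC0–inf by noncompartmental analysis; mean ± S.D.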

[15] = Volume of distribution at steady state in F344 rat at 0.3 mg/kg, iv administered as single dose by LC-MS/MS method; type: ADME, organism-based; design: dose 0.3 mg/kg, route intravenous; details: in vivo, read-out: Vdss; method in brief: as §3
[16] = Volume of distribution at steady state in F344 rat at 3 mg/kg, iv administered as single dose by LC-MS/MS method; type: ADME, organism-based; design: dose 3 mg/kg, route intravenous; details: in vivo, read-out: Vdss; method in brief: as §3
[17] = Volume of distribution at steady state in F344 rat at 10 mg/kg, iv administered as single dose by LC-MS/MS method; type: ADME, organism-based; design: dose 10 mg/kg, route intravenous; details: in vivo, read-out: Vdss; method in brief: as §3
[18] = Volume of distribution at steady state in cynomolgus monkey at 3 mg/kg, iv administered as single dose by LC-MS/MS method; type: ADME, organism-based, Macaca fascicularis; design: dose 3 mg/kg, route intravenous; details: in vivo, read-out: Vdss; method in brief: as §3
[19] = Tmax in cynomolgus monkey at 1 mg/kg, po administered as single dose by LC-MS/MS method; type: ADME, organism-based, Macaca fascicularis; design: dose 1 mg/kg, route oral; details: in vivo; method in brief: as §3
[20] = AUC (0 to infinity) in F344 rat at 0.3 mg/kg, iv administered as single dose by LC-MS/MS method; type: ADME, organism-based; design: time infinity, dose 0.3 mg/kg, route intravenous; details: plasma; method in brief: as §2
[21] = AUC (0 to infinity) in F344 rat at 10 mg/kg, po administered as single dose by LC-MS/MS method; type: ADME, organism-based; design: time infinity, dose 10 mg/kg, route oral; details: plasma; method in brief: as §2
[22] = AUClast in cynomolgus monkey at 1 mg/kg, po administered as single dose by LC-MS/MS method; type: ADME, organism-based, Macaca fascicularis; design: time 0 - last, dose 1 mg/kg, route oral; details: plasma; method in brief: as §2
[23] = AUClast in F344 rat at 3 mg/kg, po administered as single dose by LC-MS/MS method; type: ADME, organism-based; design: time 0 - last, dose 3 mg/kg, route oral; details: plasma; method in brief: as §2
[24] = Half life in F344 rat at 10 mg/kg, po administered as single dose by LC-MS/MS method; type: ADME, organism-based; design: dose 10 mg/kg, route oral; details: in vivo
Rattus norvegicus = assay: Total drug excretion in F344 rat at 1 mg/kg, iv administered as single dose after 0 to 48 hrs by scintillation counting method; type: ADME, organism-based; design: dose 1 mg/kg, route intravenous; details: in vivo
Method in brief: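 Fasted F344 rats (n = 4) received [14C]-labelled drug at 1 mg/kg (41.9 µCi/kg), iv via tail vein or oral. They were housed in metabolic cages. Urine and feces were collected to 168 h, and expired CO2 was trapped in 2-aminoethanol/2-methoxyethanol to 48 h. Radioactivity was counted by liquid scintillation, feces after homogenization. Results are % of dose.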

[25] = Drug metabolism in F344 rat feces assessed as 1,4-dideoxy-1,4-imino-D-arabinitol formation by LC-MS/MS method; type: ADME, tissue-based
[26] = Drug metabolism in monkey liver S9 fractions at 0.42 uCi/ml assessed as metabolite formation in presence of NADPH after 1 hr at 37 degC by LC-MS/MS method; type: ADME, subcellular, Macaca mulatta, Liver S9 fraction; details: rhesus monkey, s9, 1 h
Cynomolgus monkey = assay: Drug excretion in cynomolgus monkey assessed as drug level found during cage washing at 3 mg/kg, iv administered as single dose after 0 to 336 hrs by scintillation counting method; type: ADME, organism-based, Macaca fascicularis; design: dose 3 mg/kg, route intravenous; details: in vivo
Method in brief: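 Fasted cynomolgus monkeys (n = 4) received [14C]-labelled drug at 3 mg/kg, iv via saphenous vein (191 µCi/kg) or orally by stomach catheter (156.5 µCi/kg). Urine, feces and water cage-wash were collected to 336 h. Samples were counted by liquid scintillation; feces were homogenized in 4-fold water. Results are % of dose, mean ± S.D.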

Cmax [1]: 152 ng/mL
AUC(0-t) [2]: 869 ng·h/mL
half-life [3]: 2.12 h
bioavailability [4]: 1.05%
AUC(0-t) [5]: 2000 ng·h/mL
AUC(0-t) [6]: 18100 ng·h/mL
half-life [7]: 2.51 h
half-life [8]: 1.29 h
Cmax [9]: 44.8 ng/mL
Cmax [10]: 285 ng/mL
Tmax [11]: 1.75 h
AUC(0-inf) [12]: 2010 ng·h/mL
AUC(0-inf) [13]: 18200 ng·h/mL
clearance [14]: 2.25 mL/min/kg
Vd [15]: 0.218 L/kg
Vd [16]: 0.219 L/kg
Vd [17]: 0.222 L/kg
Vd [18]: 0.262 L/kg
Tmax [19]: 1.75 h
AUC(0-inf) [20]: 1870 ng·h/mL
AUC(0-inf) [21]: 1080 ng·h/mL
AUC(0-t) [22]: 52 ng·h/mL
AUC(0-t) [23]: 324 ng·h/mL
half-life [24]: 18.3 h
SMILES: C[C@H]1O[C@@H](O[C@H]2[C@H](O)[C@@H](O)[C@@H](O[C@H]3[C@H](O)CN[C@@H]3CO)O[C@@H]2CO)[C@H](O)[C@@H](O)[C@@H]1O

Drug excretion (Rattus norvegicus): 86.96%
Drug metabolism [25]: metabolite_detected
Drug metabolism [26]: metabolite_not_detected
Drug excretion (Cynomolgus monkey): 14.5%
SMILES: C[C@H]1O[C@@H](O[C@H]2[C@H](O)[C@@H](O)[C@@H](O[14C@H]3[14C@H](O)[14CH2]N[14C@@H]3[14CH2]O)O[C@@H]2CO)[C@H](O)[C@@H](O)[C@@H]1O
